The results in this text go back to ChEMBL document CHEMBL3272285, “A potential amphetamine antagonist, adamantanamine derivative of fluphenazine” (J Med Chem, 1976).

Data set [1] relates to Rattus norvegicus. The experiment in a line: Toxicity in Sprague-Dawley rat assessed as sedation effect at 70 mg/kg, sc for 2 days. It counts as organism-based. Also noted: dose 70 mg/kg, route subcutaneous. Particulars: in vivo, 48 h.
Data set [2] has as its system Rattus norvegicus. The experiment in a line: Inhibition of d-amphetamine-induced increase shock avoidance response in Sprague-Dawley rat at 70 mg/kg, sc on day 1, drug administered prior to 2 mg/kg d-amphetamine challenge on 1,2,4 and 7th day relative to control. It counts as functional. More on the design: scale not given: the % may be the effect or the level left. The procedure, abridged: (§1)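 Rats were pretreated sc with 0.1 mmol of the dihydrochloride 1, 2, 4 or 7 days before 2 mg/kg d-amphetamine sulfate, in groups of five. Each was placed in a shuttle box 30 min after amphetamine and ran one session. Light and tone came on a variable interval 60-s schedule, with shock 5 s later; a trial ended without response 30 s after shock onset. Avoidances over 50 trials were scored as % of an amphetamine-only control group.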

The test system of data set [3] is Rattus norvegicus. The experiment in a line: Toxicity in Sprague-Dawley rat assessed as spontaneous locomotor activity at 70 mg/kg, sc on day 4 relative to control. Format: organism-based. More on the design: dose 70 mg/kg, route subcutaneous. The conditions noted are these: in vivo.
The test system of data set [4] is Rattus norvegicus. Kind of data set: Inhibition of d-amphetamine-induced increase spontaneous locomotor activity in Sprague-Dawley rat at 70 mg/kg, sc on day 1, drug administered prior to 2 mg/kg d-amphetamine challenge on 1,2,4 and 7th day relative to control. Format: functional. More on the design: scale not given: the % may be the effect or the level left. The procedure, abridged:
(§2)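 After the initial drug injections, with a sesame oil vehicle group as control, rats got 2 mg/kg d-amphetamine in saline on days 1, 2, 4 and 7. Motor activity was recorded with an electronic motility meter for 30 min immediately after each amphetamine dose, at the same time of day. Counts are expressed as % of the vehicle control group.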

The subject of data set [5] is Rattus norvegicus. The experiment in a line: Inhibition of d-amphetamine-induced increase shock avoidance response in Sprague-Dawley rat at 70 mg/kg, sc on day 2, drug administered prior to 2 mg/kg d-amphetamine challenge on 1,2,4 and 7th day relative to control. Format: functional. Also noted: scale not given: the % may be the effect or the level left. A digest of the protocol: as §1

Data set [6] deals with Rattus norvegicus. The experiment in a line: Inhibition of d-amphetamine-induced increase shock avoidance response in Sprague-Dawley rat at 70 mg/kg, sc on day 4, drug administered prior to 2 mg/kg d-amphetamine challenge on 1,2,4 and 7th day relative to control. It counts as functional. Also noted: scale not given: the % may be the effect or the level left. The procedure, abridged:
as §1

Data set [7] has as its system Rattus norvegicus. Kind of data set: Toxicity in Sprague-Dawley rat assessed as shock avoidance response at 70 mg/kg, sc on day 2 relative to d-amphetamine. Particulars: in vivo. It counts as organism-based. Also noted: dose 70 mg/kg, route subcutaneous.
Data set [8] relates to Rattus norvegicus. Kind of data set: Toxicity in Sprague-Dawley rat assessed as spontaneous locomotor activity at 70 mg/kg, sc on day 1 relative to control. It counts as organism-based. The conditions noted are these: in vivo. More on the design: dose 70 mg/kg, route subcutaneous.
For data set [9], the system named is Rattus norvegicus. The experiment in a line: Toxicity in Sprague-Dawley rat assessed as shock avoidance response at 70 mg/kg, sc on day 7 relative to d-amphetamine. It counts as organism-based. More on the design: dose 70 mg/kg, route subcutaneous. The conditions noted are these: in vivo.
For data set [10], the system named is Rattus norvegicus. The experiment in a line: Inhibition of d-amphetamine-induced increase spontaneous locomotor activity in Sprague-Dawley rat at 70 mg/kg, sc on day 4, drug administered prior to 2 mg/kg d-amphetamine challenge on 1,2,4 and 7th day relative to control. It counts as functional. Also noted: scale not given: the % may be the effect or the level left. The procedure, abridged: as §2

Data set [11] has as its system Rattus norvegicus. Kind of data set: Toxicity in Sprague-Dawley rat assessed as spontaneous locomotor activity at 70 mg/kg, sc on day 2 relative to control. Also noted: dose 70 mg/kg, route subcutaneous. It counts as organism-based. The conditions noted are these: in vivo.
Data set [12] relates to Rattus norvegicus. Kind of data set: Inhibition of d-amphetamine-induced increase spontaneous locomotor activity in Sprague-Dawley rat at 70 mg/kg, sc on day 2, drug administered prior to 2 mg/kg d-amphetamine challenge on 1,2,4 and 7th day relative to control. It counts as functional. More on the design: scale not given: the % may be the effect or the level left. The procedure, abridged:
as §2

Data set [13] concerns Rattus norvegicus. Kind of data set: Toxicity in Sprague-Dawley rat assessed as shock avoidance response at 70 mg/kg, sc on day 1 relative to d-amphetamine. It counts as organism-based. More on the design: dose 70 mg/kg, route subcutaneous. Particulars: in vivo.
The subject of data set [14] is Rattus norvegicus. Kind of data set: Toxicity in Sprague-Dawley rat assessed as spontaneous locomotor activity at 70 mg/kg, sc on day 7 relative to control. The conditions noted are these: in vivo. Also noted: dose 70 mg/kg, route subcutaneous. It counts as organism-based.
The subject of data set [15] is Rattus norvegicus. Kind of data set: Inhibition of d-amphetamine-induced increase shock avoidance response in Sprague-Dawley rat at 70 mg/kg, sc on day 7, drug administered prior to 2 mg/kg d-amphetamine challenge on 1,2,4 and 7th day relative to control. Format: functional. Also noted: scale not given: the % may be the effect or the level left. A digest of the protocol: as §1

The subject of data set [16] is Rattus norvegicus. Kind of data set: Inhibition of d-amphetamine-induced increase spontaneous locomotor activity in Sprague-Dawley rat at 70 mg/kg, sc on day 7, drug administered prior to 2 mg/kg d-amphetamine challenge on 1,2,4 and 7th day relative to control. Format: functional. Also noted: scale not given: the % may be the effect or the level left. A digest of the protocol:
as §2

In data set [17] the test system is Rattus norvegicus. The experiment in a line: Toxicity in Sprague-Dawley rat assessed as shock avoidance response at 70 mg/kg, sc on day 4 relative to d-amphetamine. Format: organism-based. More on the design: dose 70 mg/kg, route subcutaneous. The conditions noted are these: in vivo.

Take `Cl.O=C(NC12CC3CC(CC(C3)C1)C2)OCCN1CCN(CCCN2c3ccccc3Sc3ccc(C(F)(F)F)cc32)CC1`: the Activity result with Rattus norvegicus [1] was “Toxic”; in the data set with Rattus norvegicus [2], 16.7%; in the data set on Rattus norvegicus [3] it was 29.6%; with Rattus norvegicus [4], 55.7%; in the data set with Rattus norvegicus [5], 47%; in the data set with Rattus norvegicus [6], 61.8%. For the same compound, the Activity in the data set on Rattus norvegicus [7] is recorded as 82.2%; in the data set on Rattus norvegicus [8] it was 52.8%; in the data set with Rattus norvegicus [9], 72%; in the data set on Rattus norvegicus [10], 71.2%; in the data set on Rattus norvegicus [11], 47.8%; with Rattus norvegicus [12], 51.9%. For the same compound, the Activity in the data set on Rattus norvegicus [13] came out at 71.5%; with Rattus norvegicus [14], 26.6%; in the data set on Rattus norvegicus [15], 92.5%; with Rattus norvegicus [16], 101.2%; in the data set with Rattus norvegicus [17] it was 90.9%.
